Results published in ChEMBL document CHEMBL1145780, “Evaluation of the first cytostatically active 1-aza-9-oxafluorenes as novel selective CDK1 inhibitors with P-glycoprotein modulating properties” (J Med Chem, 2003).

Legend:
[1] = target: T1, ATP-dependent translocase ABCB1 (Homo sapiens, UniProt P08183); assay: Inhibition of membrane efflux pump P-glycoprotein at 7 uM; format: functional
Method in brief: (§1)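 Rhodamine 123 uptake in L5178Y mouse T-cell lymphoma parental cells and the L5178YvMDR subline transfected with human MDR-1, at 2 × 10⁶ cells/mL in serum-free McCoy's 5A. Cells were preincubated with compound at room temperature, then given 5.2 μM rhodamine 123 (final) for 20 min at 37 °C and washed twice in PBS. Fluorescence of 1 × 10⁴ cells was read by flow cytometry. R = (MDR treated/untreated)/(parental treated/untreated), mean of two determinations.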

Tumor Cell line = assay: Cytostatic activity in performed screen of NCI 60 cell lines, mean graph midpoint; format: functional; settings: Homo sapiens
Method in brief: (§2)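 NCI in vitro antitumour screen across 60 human tumour cell lines, run as a sulforhodamine B protein cytotoxicity assay. Values are log GI50, mean of two determinations. The panel mean-graph midpoint (MG_MID) summarises all 60 lines, and the ovarian IGROV1 line is reported individually.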

[2] = target: T1, ATP-dependent translocase ABCB1; assay: Inhibition of P-glycoprotein, MDR-1, expressed in mouse T-cell lymphoma cell line at 70 uM; format: functional, cell-based; method in brief: as §1
[3] = target: Cyclin-dependent kinase 1/cyclin B (Homo sapiens, UniProt P06493+P14635+Q8WWL7+O95067); assay: Inhibition of Cyclin-dependent kinase 1-cyclin B from M phase starfish (Marthasterias glacialis) oocytes (inactive); format: cell-based, Asteroidea; settings: oocyte
IGROV-1 = assay: Inhibition of ovarian cancer IGROVI cell proliferation; format: functional; settings: Homo sapiens; method in brief: as §2
[4] = target: Cyclin-dependent kinase 5/CDK5 activator 1 (Homo sapiens) (UniProt Q00535+Q15078); assay: Inhibition of Cyclin-dependent kinase 5 (CDK5) at 10 uM; format: protein-complex assay
Method in brief: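 Recombinant GST-tagged mammalian CDK5 and p25 mixed in equal amounts and purified. Assayed in the same homogenization buffer as CDK1/cyclin B (Mops pH 7.2, Mg2+, EGTA, DTT, phosphatase inhibitors) at 30 °C with 15 μM final ATP for 10 min. Phosphate incorporation measured with blanks subtracted. Percent inhibition at 10 μM test concentration, mean of two determinations.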

[5] = target: Cyclin-dependent kinase 1/cyclin B (Homo sapiens, UniProt O95067+P06493+P14635+Q8WWL7); assay: Inhibition of Cyclin-dependent kinase 1-cyclin B from M phase starfish (Marthasterias glacialis) oocytes; format: cell-based, Asteroidea, Oocyte
Cyclin-dependent kinase 1/cyclin B (Homo sapiens, UniProt O95067+P06493+P14635+Q8WWL7), sequence (P06493 whole entry): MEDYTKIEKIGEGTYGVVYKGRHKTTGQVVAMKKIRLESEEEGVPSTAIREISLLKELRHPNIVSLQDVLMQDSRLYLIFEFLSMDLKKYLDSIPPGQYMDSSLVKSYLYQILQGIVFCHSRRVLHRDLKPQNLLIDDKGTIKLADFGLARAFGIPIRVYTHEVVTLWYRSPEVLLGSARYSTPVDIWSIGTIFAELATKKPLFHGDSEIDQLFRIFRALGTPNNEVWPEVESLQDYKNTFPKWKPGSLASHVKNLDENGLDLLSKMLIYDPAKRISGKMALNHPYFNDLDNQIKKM
Cyclin-dependent kinase 1/cyclin B (Homo sapiens, UniProt O95067+P06493+P14635+Q8WWL7), sequence (P14635 whole entry): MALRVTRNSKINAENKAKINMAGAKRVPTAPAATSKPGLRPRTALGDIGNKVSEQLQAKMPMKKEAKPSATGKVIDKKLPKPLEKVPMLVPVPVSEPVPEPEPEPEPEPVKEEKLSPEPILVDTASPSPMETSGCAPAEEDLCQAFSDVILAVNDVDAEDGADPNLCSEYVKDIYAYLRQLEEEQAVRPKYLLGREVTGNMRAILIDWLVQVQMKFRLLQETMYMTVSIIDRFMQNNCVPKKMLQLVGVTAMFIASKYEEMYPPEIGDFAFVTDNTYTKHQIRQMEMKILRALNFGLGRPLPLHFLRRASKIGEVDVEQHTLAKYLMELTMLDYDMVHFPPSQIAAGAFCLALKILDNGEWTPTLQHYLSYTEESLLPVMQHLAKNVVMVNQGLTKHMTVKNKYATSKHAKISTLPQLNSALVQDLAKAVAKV
Cyclin-dependent kinase 1/cyclin B (Homo sapiens, UniProt O95067+P06493+P14635+Q8WWL7), sequence (Q8WWL7 whole entry): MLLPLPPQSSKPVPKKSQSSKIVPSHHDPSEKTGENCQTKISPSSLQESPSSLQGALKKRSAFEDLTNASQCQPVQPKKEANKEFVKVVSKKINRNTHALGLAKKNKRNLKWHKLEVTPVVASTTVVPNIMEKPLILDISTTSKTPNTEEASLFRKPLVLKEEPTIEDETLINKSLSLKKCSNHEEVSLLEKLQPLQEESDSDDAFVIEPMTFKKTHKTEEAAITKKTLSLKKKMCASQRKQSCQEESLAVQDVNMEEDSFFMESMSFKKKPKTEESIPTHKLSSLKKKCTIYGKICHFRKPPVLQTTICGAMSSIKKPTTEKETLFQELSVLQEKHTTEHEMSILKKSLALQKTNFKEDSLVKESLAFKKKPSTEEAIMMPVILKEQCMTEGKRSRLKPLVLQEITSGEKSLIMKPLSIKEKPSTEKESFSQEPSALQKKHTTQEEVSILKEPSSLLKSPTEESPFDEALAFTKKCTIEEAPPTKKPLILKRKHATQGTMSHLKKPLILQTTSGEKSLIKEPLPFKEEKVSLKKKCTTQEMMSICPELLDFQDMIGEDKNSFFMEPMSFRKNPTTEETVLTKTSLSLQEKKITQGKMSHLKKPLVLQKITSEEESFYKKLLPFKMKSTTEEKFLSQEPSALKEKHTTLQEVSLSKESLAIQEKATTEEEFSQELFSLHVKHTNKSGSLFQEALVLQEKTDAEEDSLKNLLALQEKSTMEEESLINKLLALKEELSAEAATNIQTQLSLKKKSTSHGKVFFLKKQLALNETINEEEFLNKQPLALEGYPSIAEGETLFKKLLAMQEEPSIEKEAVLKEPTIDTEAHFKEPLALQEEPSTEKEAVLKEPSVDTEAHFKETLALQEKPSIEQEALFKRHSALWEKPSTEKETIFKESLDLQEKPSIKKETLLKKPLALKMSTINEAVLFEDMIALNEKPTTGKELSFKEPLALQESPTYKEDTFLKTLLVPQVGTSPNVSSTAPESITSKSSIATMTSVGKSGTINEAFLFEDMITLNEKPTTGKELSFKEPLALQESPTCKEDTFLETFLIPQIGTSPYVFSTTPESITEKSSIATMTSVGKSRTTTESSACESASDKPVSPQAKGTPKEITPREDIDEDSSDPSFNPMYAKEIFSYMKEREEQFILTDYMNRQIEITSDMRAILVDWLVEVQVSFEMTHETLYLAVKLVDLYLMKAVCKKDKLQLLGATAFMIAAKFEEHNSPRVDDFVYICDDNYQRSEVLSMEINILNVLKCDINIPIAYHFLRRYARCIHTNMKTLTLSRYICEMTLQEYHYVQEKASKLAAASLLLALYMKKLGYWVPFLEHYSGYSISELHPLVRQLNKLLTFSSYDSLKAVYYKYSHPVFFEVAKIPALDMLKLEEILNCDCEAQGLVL
Cyclin-dependent kinase 1/cyclin B (Homo sapiens, UniProt O95067+P06493+P14635+Q8WWL7), sequence (O95067 whole entry): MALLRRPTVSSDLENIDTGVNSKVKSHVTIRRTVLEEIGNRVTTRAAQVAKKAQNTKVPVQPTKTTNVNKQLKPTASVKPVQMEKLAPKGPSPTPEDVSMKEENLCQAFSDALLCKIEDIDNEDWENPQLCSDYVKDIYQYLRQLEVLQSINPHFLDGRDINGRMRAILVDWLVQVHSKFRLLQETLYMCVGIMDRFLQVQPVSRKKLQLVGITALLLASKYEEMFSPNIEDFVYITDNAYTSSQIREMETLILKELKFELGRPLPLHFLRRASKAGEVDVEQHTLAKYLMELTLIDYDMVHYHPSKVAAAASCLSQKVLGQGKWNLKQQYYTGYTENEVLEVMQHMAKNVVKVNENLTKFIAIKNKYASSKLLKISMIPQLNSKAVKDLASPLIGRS

T1 sequence (P08183 whole entry): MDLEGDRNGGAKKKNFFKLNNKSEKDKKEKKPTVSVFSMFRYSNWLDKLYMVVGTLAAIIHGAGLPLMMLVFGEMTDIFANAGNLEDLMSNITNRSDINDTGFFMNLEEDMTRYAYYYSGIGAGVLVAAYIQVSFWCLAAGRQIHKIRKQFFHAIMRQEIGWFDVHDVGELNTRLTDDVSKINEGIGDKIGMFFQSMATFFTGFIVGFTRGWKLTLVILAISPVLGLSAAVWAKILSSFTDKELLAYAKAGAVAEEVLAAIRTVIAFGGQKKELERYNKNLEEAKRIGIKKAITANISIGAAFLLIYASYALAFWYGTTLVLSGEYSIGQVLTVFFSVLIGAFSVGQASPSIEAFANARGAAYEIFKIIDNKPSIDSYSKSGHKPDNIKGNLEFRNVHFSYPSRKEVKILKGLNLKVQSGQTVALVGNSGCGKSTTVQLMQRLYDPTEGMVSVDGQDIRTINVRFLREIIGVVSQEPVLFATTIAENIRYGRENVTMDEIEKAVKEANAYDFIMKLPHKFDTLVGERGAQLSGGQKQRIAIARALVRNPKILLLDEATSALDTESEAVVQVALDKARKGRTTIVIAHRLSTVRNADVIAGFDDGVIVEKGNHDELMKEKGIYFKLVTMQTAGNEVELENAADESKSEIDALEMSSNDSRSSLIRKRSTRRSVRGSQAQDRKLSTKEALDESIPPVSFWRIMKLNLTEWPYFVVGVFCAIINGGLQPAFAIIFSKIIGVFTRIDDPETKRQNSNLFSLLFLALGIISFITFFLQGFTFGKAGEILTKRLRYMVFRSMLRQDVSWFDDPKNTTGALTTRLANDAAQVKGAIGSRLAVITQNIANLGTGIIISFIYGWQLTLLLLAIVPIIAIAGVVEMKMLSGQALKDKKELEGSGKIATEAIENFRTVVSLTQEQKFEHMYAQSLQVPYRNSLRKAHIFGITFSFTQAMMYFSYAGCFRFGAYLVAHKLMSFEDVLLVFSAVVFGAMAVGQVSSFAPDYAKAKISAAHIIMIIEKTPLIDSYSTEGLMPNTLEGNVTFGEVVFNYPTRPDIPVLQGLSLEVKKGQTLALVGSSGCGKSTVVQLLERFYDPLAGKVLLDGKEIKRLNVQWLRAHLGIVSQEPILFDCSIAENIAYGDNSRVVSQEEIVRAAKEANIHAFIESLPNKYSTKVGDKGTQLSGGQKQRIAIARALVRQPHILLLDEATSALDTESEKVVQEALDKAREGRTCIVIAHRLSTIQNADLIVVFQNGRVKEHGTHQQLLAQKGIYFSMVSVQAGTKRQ
Cyclin-dependent kinase 5/CDK5 activator 1 (Homo sapiens), sequence (Q00535 whole entry): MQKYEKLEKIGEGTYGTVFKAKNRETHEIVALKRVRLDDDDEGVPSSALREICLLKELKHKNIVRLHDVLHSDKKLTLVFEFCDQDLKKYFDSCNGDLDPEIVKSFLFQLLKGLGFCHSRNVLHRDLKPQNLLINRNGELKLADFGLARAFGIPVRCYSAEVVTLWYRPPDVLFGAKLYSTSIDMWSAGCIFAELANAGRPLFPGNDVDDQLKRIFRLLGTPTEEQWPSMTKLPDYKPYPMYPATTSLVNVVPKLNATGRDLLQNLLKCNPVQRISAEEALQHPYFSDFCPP
Cyclin-dependent kinase 5/CDK5 activator 1 (Homo sapiens), sequence (Q15078 99-307 partner limits assumed): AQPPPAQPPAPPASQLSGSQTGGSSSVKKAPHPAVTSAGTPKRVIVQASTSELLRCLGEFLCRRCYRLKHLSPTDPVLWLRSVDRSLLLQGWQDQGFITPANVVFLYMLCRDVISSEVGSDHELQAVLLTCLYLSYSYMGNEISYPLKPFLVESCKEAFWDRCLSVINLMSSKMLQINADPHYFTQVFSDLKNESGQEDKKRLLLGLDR
Cyclin-dependent kinase 1/cyclin B (Homo sapiens, UniProt P06493+P14635+Q8WWL7+O95067), sequence (P06493 whole entry): as the sequence (P06493 whole entry) above
Cyclin-dependent kinase 1/cyclin B (Homo sapiens, UniProt P06493+P14635+Q8WWL7+O95067), sequence (P14635 whole entry): as the sequence (P14635 whole entry) above
Cyclin-dependent kinase 1/cyclin B (Homo sapiens, UniProt P06493+P14635+Q8WWL7+O95067), sequence (Q8WWL7 whole entry): as the sequence (Q8WWL7 whole entry) above
Cyclin-dependent kinase 1/cyclin B (Homo sapiens, UniProt P06493+P14635+Q8WWL7+O95067), sequence (O95067 whole entry): as the sequence (O95067 whole entry) above

Compound | Inhibitory activity ratio [1] | GI50 (Tumor Cell line) | Inhibitory activity ratio [2] | IC50 [3] | GI50 (IGROV-1) | inhibition [4] | IC50 [5]
CCOC(=O)c1cnc2oc3ccc(O)cc3c2c1C | 1.18 | 79.4 µM | 4.77 | Not Active | 79.4 µM | 3% | –
CC(=O)c1cnc2oc3ccc(O)cc3c2c1-c1ccccc1 | 1.26 | 31.6 µM | 6.74 | – | 5.01 µM | 15% | 4.2 µM
CCOC(=O)c1cnc2oc3ccc(O)cc3c2c1-c1ccccc1 | 9.5 | 31.6 µM | 9.14 | – | 2.51 µM | 6% | 28.8 µM
CCOC(=O)c1cnc2oc3ccc(OC(C)=O)cc3c2c1-c1ccccc1 | – | – | – | – | > 100 µM | – | –
CC(=O)c1cnc2oc3ccc(O)cc3c2c1C | – | > 100 µM | – | Not Active | > 100 µM | 10% | –
